Measured values collected from several papers.
Each line is one published result; the experiments were not run side by side.
Observed: cell growth or viability

CC(C)C[C@H](NC(=O)[C@H](Cc1ccccc1)NC(=O)c1cnccn1)B(O)O — IC50 (MM.1R; ATP luminescence; 48 h): 0.0089 µM
CC(C)C[C@H](NC(=O)[C@H](Cc1ccccc1)NC(=O)c1cnccn1)B(O)O — IC50 (HT-1080; ATP luminescence): 0.013 µM
CCCON(Cc1ccc(C(=O)NO)cc1)C(=O)Nc1ccc(N(C)C)cc1 — IC50 (SUP-B15; ATP luminescence; 72 h): 6.62 µM
COc1cc(OC)c(/C=C/S(=O)(=O)Nc2ccc(OC)c(N)c2)c(OC)c1 — IC50 (NCI-H187; trypan blue; 96 h): 0.004 µM
CCCCCCCCCCCC(=O)Oc1c(C)c(O)c(C(=O)/C=C/c2ccccc2)c(OC)c1C — IC50 (SH-SY5Y; SRB; 72 h): > 50 µM
O=C1Nc2ccccc2C1=Cc1cc2cc(Cl)ccc2nc1Cl — IC50 (CHO; MTT; 72 h): 38.5 µM
COc1cc(C(=O)Nc2cc(OC)c3ccccc3n2)nc(C(=O)Nc2cc(OC)c3ccccc3n2)c1 — IC50 (HT-1080; ATP luminescence; 72 h): > 40 µM
CCN1C(=O)N(c2c(F)c(OC)cc(OC)c2F)Cc2cnc3[nH]c(CN4CCOCC4)cc3c21 — IC50 (NCI-H716; ATP luminescence; 96 h): 0.00171 µM
CCN(CC)CCNC(=O)c1c(C)[nH]c(/C=C2\C(=O)Nc3ccc(F)cc32)c1C — IC50 (IEC-6; 72 h): 3.06 µM
C=C(C)C(=O)Nc1ccc(-c2c(-c3ccc(Oc4nccc(C)n4)c(F)c3)c3c(N)ncnc3n2C)cc1 — IC50 (NCI-H716; ATP luminescence; 96 h): 0.00209 µM
NCCCOc1cc(NC(=O)c2cccc(C(=O)Nc3cc(OCCCN)c4ccccc4n3)n2)nc2ccccc12 — IC50 (HT-1080; ATP luminescence; 72 h): 1.1 µM
Clc1ccc2c(NCCN(Cc3ccccn3)Cc3ccccn3)ccnc2c1 — IC50 (CHO; MTT): > 240 µM
Cc1cc(C)cc(COc2cc3c(cc2OCc2cc(C)cc(C)c2)[C@H]2C[C@](O)(Cc4cn(Cc5ccc(S(C)(=O)=O)cc5)nn4)C[C@H](C)N2CC3)c1 — IC50 (GES1; MTT; 48 h): 2.05 µM
CCN1CCN(c2ccc(Nc3cc(N(C)C(=O)Nc4c(Cl)c(OC)cc(OC)c4Cl)ncn3)cc2)CC1 — IC50 (SNU-16; ATP luminescence; 96 h): 0.00931 µM
CC(=O)O[C@@]12CO[C@@H]1C[C@H](O)[C@@]1(C)C(=O)[C@H](O)C3=C(C)[C@@H](OC(=O)[C@H](O)[C@@H](NC(=O)OC(C)(C)C)c4ccccc4)C[C@@](O)([C@@H](OC(=O)c4ccccc4)[C@H]21)C3(C)C — IC50 (HCC1937; ATP luminescence; 72 h): > 2.5 µM
CC(C)/N=C1\c2cc(C(N)=O)nc3c(N)c(Cl)c(N)c(c23)N1C — IC50 (HCC4017): 0.48 µM
COc1c(C)c(OS(=O)(=O)c2ccc3ccccc3c2)c(C)c(OS(=O)(=O)c2ccc3ccccc3c2)c1C(=O)/C=C/c1ccccc1 — IC50 (SH-SY5Y; SRB; 72 h): > 50 µM
O=C(Nc1cccc(CO)c1)c1c[nH]c2ccc(Cl)cc12 — IC50 (T24; MTT): 16 µM
COc1cc(C(=O)Nc2cc(OCCN3CCCC3)c3ccccc3n2)nc(C(=O)Nc2cc(OCCN3CCCC3)c3ccccc3n2)c1 — IC50 (HT-1080; ATP luminescence; 72 h): 1.5 µM
Cc1cc(C)cc(COc2cc3c(cc2OCc2cc(C)cc(C)c2)[C@H]2C[C@](O)(Cc4cn(Cc5ccncc5)nn4)C[C@H](C)N2CC3)c1 — IC50 (GES1; MTT; 48 h): 2.55 µM
O=C(O)c1ccc(NC(=O)c2cc3cc(Cl)ccc3[nH]2)cc1 — IC50 (T24; MTT): 15 µM
Cc1ccc2nc(Cl)c(C=C3C(=O)Nc4ccccc43)cc2c1 — IC50 (CHO; MTT; 72 h): 80 µM
C#CCOc1cc(C(=O)Nc2cc(OCCCN)c3ccccc3n2)nc(C(=O)Nc2cc(OCCCN)c3ccccc3n2)c1 — IC50 (HT-1080; ATP luminescence; 72 h): 2.6 µM
Cn1ccnc1CNCCNc1ccnc2cc(Cl)ccc12 — IC50 (CHO; MTT): 240 µM
O=C(Nc1cc(OCCN2CCCC2)c2ccccc2n1)c1cc(Cl)cc(C(=O)Nc2cc(OCCN3CCCC3)c3ccccc3n2)n1 — IC50 (HT-1080; ATP luminescence; 72 h): 3.4 µM
COc1ccc(OC)c(NC(=S)NN=Cc2ccccn2)c1 — IC50 (BHK; SRB; 48 h): 111 µM
NCCCOc1cc(NC(=O)c2cc(OCCN)cc(C(=O)Nc3cc(OCCCN)c4ccccc4n3)n2)nc2ccccc12 — IC50 (HT-1080; ATP luminescence; 72 h): 6.8 µM
COc1cc(Nc2nccc(-c3cnn4nc(OC)ccc34)n2)cc(C(F)(F)F)c1 — IC50 (A 172; ATP luminescence): 0.43 µM
CN(C)CCCOc1cc(NC(=O)c2cc(Cl)cc(C(=O)Nc3cc(OCCCN(C)C)c4ccccc4n3)n2)nc2ccccc12 — IC50 (HT-1080; ATP luminescence; 72 h): 1.8 µM
CCCON(Cc1ccc(C(=O)NO)cc1)C(=O)Nc1ccccc1 — IC50 (SUP-B15; ATP luminescence; 72 h): 6.78 µM
C#CCOc1cc(C(=O)Nc2cc(OCCN)c3ccccc3n2)nc(C(=O)Nc2cc(OCCN)c3ccccc3n2)c1 — IC50 (HT-1080; ATP luminescence; 72 h): 4.7 µM
CN1C(=O)c2cc(C(N)=O)nc3c(N)c(Cl)c(N)c1c23 — IC50 (HCC4017): 15.9 µM
